The text below walks through data of ChEMBL document CHEMBL1152334, “Quassinoid inhibition of AP-1 function does not correlate with cytotoxicity or protein synthesis inhibition” (J Nat Prod, 2009).

Assay [1] deals with HEK293. Nature of the assay: Inhibition of TPA-induced NF-kappaB transfected in HEK293 cells treated 1 hr before TPA stimulation measured after 18 hrs by luciferase reporter gene assay. The assay is classed as cell-based. The gist of the method:
(§1)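 HEK293 cells were grown in DMEM with 10% FBS at 37 °C and 5% CO2. They were transiently transfected with a luciferase reporter (0.1 µg/well); reporters were AP-1 (four TRE consensus copies from GCN4), NF-κB (five responsive-element copies) or SRE. After 24 h, medium went to DMEM with 0.2% FBS. Cells were pretreated 1 h with compound or DMSO, then given TPA 10 ng/mL for 18 h. Firefly luciferase was read from passive-lysis lysates, TPA alone = 100%, in quadruplicate.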
A general note: A reporter such as luciferase makes a cellular process visible.

Assay [2] has as its system Nucleic Acid. Nature of the assay: Inhibition of TPA-induced SRE transfected in HEK293 cells treated 1 hr before TPA stimulation measured after 18 hrs by luciferase reporter gene assay. It is filed as cell-based. The gist of the method: as §1
Assay [3] deals with T1, Inhibitor of nuclear factor kappa-B kinase subunit alpha (Homo sapiens) (UniProt O15111).
T1 sequence (whole entry): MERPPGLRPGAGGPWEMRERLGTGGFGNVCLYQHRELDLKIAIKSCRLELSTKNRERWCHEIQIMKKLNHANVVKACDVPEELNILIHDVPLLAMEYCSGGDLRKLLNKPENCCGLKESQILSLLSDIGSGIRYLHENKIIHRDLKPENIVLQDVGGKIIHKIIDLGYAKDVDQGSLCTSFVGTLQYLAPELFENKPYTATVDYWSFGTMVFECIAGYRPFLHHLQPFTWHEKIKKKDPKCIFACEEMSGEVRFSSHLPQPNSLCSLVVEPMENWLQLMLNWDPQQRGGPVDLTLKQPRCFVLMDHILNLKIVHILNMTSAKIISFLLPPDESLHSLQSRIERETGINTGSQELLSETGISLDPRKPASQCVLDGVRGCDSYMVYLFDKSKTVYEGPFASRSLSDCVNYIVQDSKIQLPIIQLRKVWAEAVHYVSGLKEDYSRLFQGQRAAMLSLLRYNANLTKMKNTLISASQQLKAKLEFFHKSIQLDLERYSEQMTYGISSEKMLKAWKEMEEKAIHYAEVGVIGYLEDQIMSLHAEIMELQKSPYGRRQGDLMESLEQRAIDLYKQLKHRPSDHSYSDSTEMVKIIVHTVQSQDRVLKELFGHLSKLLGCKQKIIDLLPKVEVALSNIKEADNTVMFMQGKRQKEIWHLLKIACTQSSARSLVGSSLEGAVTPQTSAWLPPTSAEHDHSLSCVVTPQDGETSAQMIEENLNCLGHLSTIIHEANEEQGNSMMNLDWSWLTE
Nature of the assay: Inhibition of TPA-induced IkappaBalpha phosphorylation in HEK293 whole cell extract at 15.8 uM treated 1 hr before TPA stimulation measured after 18 hrs by immunoblot analysis. It is filed as cell-based. The gist of the method:
(§2)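 HEK293 cells were exposed to compound or DMSO for 1 h, then induced with TPA 10 ng/mL for 18 h. Cells were lysed in RIPA buffer (10 mM Tris-HCl pH 7.5, 1 mM EDTA, 0.1% SDS, 0.1% deoxycholate, protease inhibitor). Whole-cell extracts were immunoblotted for phospho-IκB-α and phospho-Stat3 (Tyr705), with tubulin as loading control.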
A general note: Immunoblotting shows a protein as a band on a membrane.

For assay [4], the target named is T1, Inhibitor of nuclear factor kappa-B kinase subunit alpha (Homo sapiens). Nature of the assay: Inhibition of TPA-induced IkappaBalpha phosphorylation in HEK293 whole cell extract at 31.6 uM treated 1 hr before TPA stimulation measured after 18 hrs by immunoblot analysis. The assay is classed as cell-based. In short, it runs like this:
as §2

The target in assay [5] is Signal transducer and activator of transcription 3 (Homo sapiens) (UniProt P40763). Nature of the assay: Inhibition of TPA-induced phosphorylation at Tyr705 of Stat3 in HEK293 whole cell extract at 35.5 uM treated 1 hr before TPA stimulation measured after 18 hrs by immunoblot analysis. The gist of the method:
as §2

Assay [6] shares this target. Nature of the assay: Inhibition of TPA-induced phosphorylation at Tyr705 of Stat3 in HEK293 whole cell extract at 71.3 uM treated 1 hr before TPA stimulation measured after 18 hrs by immunoblot analysis. The assay is classed as cell-based. The gist of the method:
as §2

Assay [7] shares this target. Nature of the assay: Inhibition of TPA-induced phosphorylation at Tyr705 of Stat3 in HEK293 whole cell extract at 20.4 uM treated 1 hr before TPA stimulation measured after 18 hrs by immunoblot analysis. The assay is classed as cell-based. In short, it runs like this:
as §2

The target is the same in assay [8]. Nature of the assay: Inhibition of TPA-induced phosphorylation at Tyr705 of Stat3 in HEK293 whole cell extract at 40.8 uM treated 1 hr before TPA stimulation measured after 18 hrs by immunoblot analysis. It is filed as cell-based. The gist of the method: as §2
For assay [9] the target is unchanged. Nature of the assay: Inhibition of TPA-induced phosphorylation at Tyr705 of Stat3 in HEK293 whole cell extract at 15.8 uM treated 1 hr before TPA stimulation measured after 18 hrs by immunoblot analysis. The assay is classed as cell-based. The gist of the method:
as §2

Assay [10] has the same target. Nature of the assay: Inhibition of TPA-induced phosphorylation at Tyr705 of Stat3 in HEK293 whole cell extract at 31.6 uM treated 1 hr before TPA stimulation measured after 18 hrs by immunoblot analysis. It is filed as cell-based. The gist of the method: as §2
A short description of assay [11]: Inhibition of protein synthesis in cell-free extract of mouse Krebs2 cells by SDS-PAGE. The assay is classed as functional.
The subject of assay [12] is HeLa. Nature of the assay: Inhibition of protein synthesis in human HeLa cells assessed as [35S]methionine incorporation into protein treated for 45 mins before [35S]methionine addition by Whatman paper analysis. It is filed as functional, cell-based.
The nature of assay [13]: Growth inhibition of human NCI60 cells. The assay is classed as functional. The following applies: Homo sapiens, NCI60.
The nature of assay [14]: Growth inhibition of human AP-1 beta-lactamase reporter screening assay cells at 1 uM. As to conditions: AP-1 reporter cells.
Assay [15] deals with T1, Inhibitor of nuclear factor kappa-B kinase subunit alpha (Homo sapiens). Nature of the assay: Inhibition of TPA-induced IkappaBalpha phosphorylation in HEK293 whole cell extract at 20.4 uM treated 1 hr before TPA stimulation measured after 18 hrs by immunoblot analysis. It is filed as cell-based. The gist of the method: (§3)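 HEK293 cells grown in DMEM with 10% FBS at 37 °C and 5% CO2. Cells were pretreated with quassinoid or DMSO for 1 h, then stimulated with TPA (10 ng/mL) for 18 h. Whole-cell extracts were made in RIPA buffer (10 mM Tris-HCl pH 7.5, 1 mM EDTA, 0.1% SDS, 0.1% deoxycholate, protease inhibitor). Immunoblots were probed for phospho-IκB-α, with tubulin as loading control.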

The target is the same in assay [16]. Nature of the assay: Inhibition of TPA-induced IkappaBalpha phosphorylation in HEK293 whole cell extract at 40.8 uM treated 1 hr before TPA stimulation measured after 18 hrs by immunoblot analysis. The assay is classed as cell-based. In short, it runs like this: as §3
Assay [17] shares this target. Nature of the assay: Inhibition of TPA-induced IkappaBalpha phosphorylation in HEK293 whole cell extract at 35.5 uM treated 1 hr before TPA stimulation measured after 18 hrs by immunoblot analysis. In short, it runs like this: as §2
For assay [18] the target is unchanged. Nature of the assay: Inhibition of TPA-induced IkappaBalpha phosphorylation in HEK293 whole cell extract at 71.3 uM treated 1 hr before TPA stimulation measured after 18 hrs by immunoblot analysis. It is filed as cell-based. The gist of the method:
as §2

The source made the active and inactive calls. No cut-off for these calls is given here. A value given as a limit tells only on which side of the number the result lay.

Chain of Signal transducer and activator of transcription 3 (Homo sapiens) (P40763 whole entry): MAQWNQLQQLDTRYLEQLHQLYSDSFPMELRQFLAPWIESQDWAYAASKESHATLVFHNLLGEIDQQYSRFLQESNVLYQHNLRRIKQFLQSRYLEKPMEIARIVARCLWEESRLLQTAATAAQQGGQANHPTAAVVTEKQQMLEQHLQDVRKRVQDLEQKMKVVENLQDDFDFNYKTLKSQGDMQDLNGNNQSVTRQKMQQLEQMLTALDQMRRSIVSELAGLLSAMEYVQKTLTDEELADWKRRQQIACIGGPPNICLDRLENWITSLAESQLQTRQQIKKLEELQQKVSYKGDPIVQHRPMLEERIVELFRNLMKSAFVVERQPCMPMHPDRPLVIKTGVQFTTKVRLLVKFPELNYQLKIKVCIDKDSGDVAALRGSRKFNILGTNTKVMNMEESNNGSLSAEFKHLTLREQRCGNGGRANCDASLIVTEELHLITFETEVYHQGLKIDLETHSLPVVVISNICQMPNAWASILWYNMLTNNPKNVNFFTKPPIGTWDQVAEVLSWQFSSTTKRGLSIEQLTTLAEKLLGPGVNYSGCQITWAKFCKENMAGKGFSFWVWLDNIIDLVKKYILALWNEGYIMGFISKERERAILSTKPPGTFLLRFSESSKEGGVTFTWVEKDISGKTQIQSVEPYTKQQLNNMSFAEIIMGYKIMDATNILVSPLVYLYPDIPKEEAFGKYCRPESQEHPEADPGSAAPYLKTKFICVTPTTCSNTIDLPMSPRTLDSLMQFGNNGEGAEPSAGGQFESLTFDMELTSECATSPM

In the case of `CCC(C)C(=O)O[C@H]1C(=O)O[C@@H]2C[C@H]3C(C)=CC(=O)[C@@H](O)[C@]3(C)[C@H]3[C@]4(O)OC[C@]32[C@@H]1[C@@H](C)[C@H]4O` (some centres not stated) [AILANTHINONE], the inhibition entry in [1] and in [2] was “Dose-dependent effect” throughout. The inhibition result in assay [3] and in assay [4] was “Active” throughout. The inhibition entry in assay [5], in assay [6], in assay [7], in assay [8], in assay [9] and in [10] was “inactive” in each case. For the same compound, the half-inhibitory concentration (IC50) (usually the concentration needed to halve the response being measured) in [11] worked out at 420 nM; in [12] it was 3.4 nM. In assay [13], the GI50 (in general, the concentration at which growth is held to half of that of the control) was determined as 31000 nM. The inhibition (as a rule, the drop in the measured response relative to a control, in per cent) at 1 µM in assay [14] is below 25%.
Consider `CC[C@](C)(O)C(=O)O[C@H]1C(=O)O[C@@H]2C[C@H]3C(C)=CC(=O)[C@@H](O)[C@]3(C)[C@H]3[C@@]4(O)OC[C@]32[C@@H]1[C@@H](C)[C@H]4O` (stereo in doubt; 4), for which the inhibition entry in assay [1] and in [2] was “Dose-dependent effect” each time. The inhibition entry in assay [15] and in assay [16] was “Active” in each case. The inhibition result in assay [5], in assay [6], in assay [7], in [8], in [9] and in assay [10] was “inactive” each time.
Consider `CC(C)=CC(=O)O[C@@H]1[C@H]2C(C)=C[C@H](O)[C@@H](O)[C@]2(C)[C@H]2[C@]3(O)OC[C@@]24[C@@H]1OC(=O)C[C@H]4[C@@H](C)[C@H]3O`, for which the inhibition result in [1] and in assay [2] was “Dose-dependent effect” each time. For the same compound, the inhibition result in assay [17] and in assay [18] was “Active” in each case. In addition, the inhibition entry in assay [5], in assay [6], in [7], in assay [8], in assay [9] and in [10] was “inactive” each time. Further, the IC50 in assay [11] was 910 nM; in assay [12] it was 670 nM. The compound further returned a GI50 in assay [13] of 260 nM.
